Reference: ChEMBL document CHEMBL4387709, “Discovery of Quinoline Analogues as Potent Antivirals against Enterovirus D68 (EV-D68)” (J Med Chem, 2019)
The source made the active and inactive calls. The rule behind the calls is not given here.

How the values were obtained:
enterovirus D68 [1] = test: Antiviral activity against Enterovirus D68 US/KY/14-18953 infected in human RD cells assessed as inhibition of virus-induced cytopathic effect incubated for 5 mins under shaking condition and measured after 3 days by neutral red dye-based photometric method; type: functional, organism-based; conditions: Enterovirus D, US/KY/14-18953, RD
Summary of the method: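 RD cells seeded one day ahead to ~90% confluence, PBS (Mg/Ca) wash, infected at ~MOI 0.01 with EV-D68 in DMEM/2% FBS/30 mM MgCl2 at 33 °C, 5% CO2. Compounds and 1% P/S added after 1 h. Plates shaken ~5 min, held 3 days, viable cells stained with neutral red (66 µg/ml), A540 read. EC50 from dose-response fits, triplicates.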

Influenza B virus = test: Antiviral activity against Influenza B virus (B/Brisbane/60/2008) at 10 uM after 2 days by plaque assay; type: functional, organism-based
[2] = Selectivity index, ratio of CC50 for human SH-SY5Y cells to EC50 for Enterovirus D68 US/MO/14-18947 infected in human SH-SY5Y cells; type: toxicity, cell-based; conditions: read-out: Ratio CC50/EC50
Summary of the method: (§1)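 SH-SY5Y cells grown in 50% DMEM/50% F-12 with 10% FBS and 1% P/S to about 90% confluency, then infected at MOI about 1 in DMEM with 2% FBS and 30 mM MgCl2 at 33 °C. Compounds were added after 1 h. Neutral red staining was read at 540 nm after 3 days. CC50 came from uninfected cells under the same conditions. Values were triplicate dose-response fits, and SI = CC50/EC50.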

[3] = Selectivity index, ratio of CC50 for human RD cells to EC50 for Enterovirus D68 US/KY/14-18953 infected in human RD cells; type: toxicity, cell-based; conditions: read-out: Ratio CC50/EC50
[4] = Selectivity index, ratio of CC50 for human SH-SY5Y cells to EC50 for Enterovirus D68 US/KY/14-18953 infected in human SH-SY5Y cells; type: toxicity, cell-based; conditions: read-out: Ratio CC50/EC50; summary of the method: as §1
SH-SY5Y = test: Cytotoxicity against human SH-SY5Y cells after 3 days by neutral red dye-based photometric method; type: cell-based; conditions: 72 h
Summary of the method: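 Uninfected cells run as in the CPE assay (33 °C, 3 days, same media) with compound. Viability by neutral red staining and 540 nm absorbance. CC50 from dose-response curves, triplicate experiments.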

RD = test: Inhibition of 2C protein in Enterovirus D68 US/KY/14-18953 infected in human RD cells assessed as reduction of viral RNA synthesis at 1 uM measured at 9 hrs post infection by reagent-based RT-qPCR method relative to control; type: cell-based
Summary of the method: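 DNase-treated. 1.2 µg reverse-transcribed with oligo(dT)18. qPCR run 95 °C 10 min, then 40 cycles of 95 °C 15 s/60 °C 60 s, with melt curve. Compared with DMSO control, one-way ANOVA, mean of two experiments ± SD.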

enterovirus D68 [5] = test: Antiviral activity against Enterovirus D68 US/KY/14-18953 infected in human A172 cells assessed as inhibition of virus-induced cytopathic effect incubated for 5 mins under shaking condition and measured after 3 days by neutral red dye-based photometric method; type: functional, organism-based; conditions: Enterovirus D, US/KY/14-18953, A 172
Summary of the method: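 A172 cells (DMEM, 10% FBS) grown ~90% confluent, infected with EV-D68 at ~MOI 0.3 in DMEM/2% FBS/30 mM MgCl2 and kept at 33 °C. P/S and compounds added 1 h later. Brief orbital shaking, then 3-day incubation. Neutral red staining with 540 nm absorbance. EC50 from best-fit dose-response curves in triplicate.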

[6] = Selectivity index, ratio of CC50 for human RD cells to EC50 for Enterovirus D68 US/MO/14-18949 infected in RD human cells; type: toxicity, cell-based; conditions: read-out: Ratio CC50/EC50

O=C(NCCN1CCCC1)c1cc(-c2cccs2)nc2ccccc12
EC50 (enterovirus D68 [1]): 60 nM | Activity (Influenza B virus): inactive | selectivity ratio [2]: 4660 | selectivity ratio [3]: 667 | selectivity ratio [4]: 933 | CC50 (SH-SY5Y): 93300 nM | inhibition (RD): > 99% | EC50 (enterovirus D68 [5]): 50 nM | selectivity ratio [6]: 800
